pEC50: −log10 of the molar value. Activity calls are given as the source filed them. The calls are words filed in the database; no cut-off is given here.
Columns and labels:
[1] = biological target: T1, Transient receptor potential cation channel subfamily V member 1 (Rattus norvegicus, UniProt O35433); assay: Agonist activity at TRPV1 in rat isolated mesenteric arteries assessed as vasorelaxation of phenylephrine-induced contraction in presence of TRPV1 antagonist capsazepine; type: tissue-based, Artery
In short: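 Segments from male Wistar rats (200–250 g) were bathed in pH 7.4 physiological salt solution at 37 °C, gassed 95% O₂/5% CO₂, with indomethacin 10 μM and Nω-nitro-L-arginine 100 μM present. After phenylephrine precontraction, conjugate concentration–relaxation curves were run in the presence of capsazepine 3 μM. pEC₅₀ is the negative log molar concentration giving half-maximal relaxation; mean ± SEM, n = animals.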

[2] = biological target: T1, Transient receptor potential cation channel subfamily V member 1; assay: Agonist activity at TRPV1 in rat isolated mesenteric arteries assessed as vasorelaxation of phenylephrine-induced contraction; type: tissue-based, Artery
In short: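 Indomethacin 10 μM and Nω-nitro-L-arginine 100 μM were present throughout. Segments were precontracted with phenylephrine and exposed to conjugate concentrations. pEC₅₀ taken at half-maximal relaxation; mean ± SEM, n = animals.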

[3] = Prodrug conversion in FAAH-/- mouse brain assessed as N-arachidonoyl conjugate level per g protein at 0.1 mM measured after 20 mins by LC-MS/MS analysis; type: ADME, tissue-based; settings: in vitro, 100 µM
In short: (§1)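 Brains from FAAH+/+ or FAAH-/- mice were homogenized in ice-cold 10 mM Tris with 1 mM EDTA and 0.3 mM ascorbic acid. Aliquots were incubated with 0.1 mM primary amine for 20 min at 37 °C with stirring. Reactions were stopped with cold acetone containing AM404-d4 internal standard, and conjugates were measured by LC-MS/MS. n = 5–7.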

[4] = Prodrug conversion in FAAH+/+ mouse brain assessed as N-arachidonoyl conjugate level per g protein at 100 mg/kg, ip measured after 20 mins by LC-MS/MS analysis; type: ADME, organism-based; design: unit: pmol/g protein; settings: in vivo
In short: (§2)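 FAAH+/+ and FAAH-/- mice (both sexes) received the primary amine i.p. in saline (sometimes with 5% DMSO). Brains were collected 20 min later, frozen, and homogenized in Tris/EDTA/ascorbate with 10 μM MAFP. N-arachidonoyl conjugates were quantified by positive-ion LC-MS/MS and normalized to protein.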

[5] = biological target: T2, Fatty-acid amide hydrolase 1 (Mus musculus, UniProt O08914); assay: Substrate activity at FAAH in FAAH+/+ mouse brain assessed as N-arachidonoyl conjugate level per g protein at 0.1 mM measured after 20 mins by LC-MS/MS analysis; type: ADME, tissue-based; settings: 100 µM; in short: as §1
T2 sequence (O08914 whole entry): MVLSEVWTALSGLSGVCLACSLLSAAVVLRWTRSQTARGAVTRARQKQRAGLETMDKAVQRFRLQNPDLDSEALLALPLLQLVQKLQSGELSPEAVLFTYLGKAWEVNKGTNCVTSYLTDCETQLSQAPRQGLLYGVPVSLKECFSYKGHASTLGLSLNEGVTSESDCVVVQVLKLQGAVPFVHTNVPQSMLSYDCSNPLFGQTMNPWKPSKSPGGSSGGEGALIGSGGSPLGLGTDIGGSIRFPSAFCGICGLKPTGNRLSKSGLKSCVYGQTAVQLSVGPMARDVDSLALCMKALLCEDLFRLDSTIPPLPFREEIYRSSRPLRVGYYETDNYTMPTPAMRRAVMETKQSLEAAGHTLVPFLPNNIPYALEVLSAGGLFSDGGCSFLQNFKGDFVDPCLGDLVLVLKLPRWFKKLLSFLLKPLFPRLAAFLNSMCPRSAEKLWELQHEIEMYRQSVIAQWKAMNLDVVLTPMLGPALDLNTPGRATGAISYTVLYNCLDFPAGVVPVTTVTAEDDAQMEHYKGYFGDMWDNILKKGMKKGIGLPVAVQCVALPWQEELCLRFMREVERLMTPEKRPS

[6] = Prodrug conversion in FAAH-/- mouse brain assessed as N-arachidonoyl conjugate level per g protein at 100 mg/kg, ip measured after 20 mins by LC-MS/MS analysis; type: ADME, organism-based; design: unit: pmol/g protein; settings: in vivo; in short: as §2
Mus musculus [7] = assay: Antipyretic activity against LPS-induced C57BL/6 mouse model of hyperthermia assessed as PGE2 level in diencephalon at 25 mg/kg, ip measured after 40 mins by LC-MS/MS analysis relative to control; type: functional
In short: (§3)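 Male C57BL/6 mice got LPS (E. coli O111:B4, 100 μg kg⁻¹ i.p.) or saline, then 3 h later the drug i.p. in Ringer's acetate vehicle. Diencephalon was taken 40 min later and homogenized in Tris/EDTA/ascorbate with 10 μM MAFP and 100 μM ibuprofen. Prostanoids were quantified by negative-ion LC-MS/MS and expressed as % of LPS + vehicle. n = 6.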

Mus musculus [8] = assay: Antipyretic activity against LPS-induced C57BL/6 mouse model of hyperthermia assessed as reduction in body temperature at 25 mg/kg, ip measured after 48 mins; type: functional, organism-based
In short: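 Male C57BL/6 mice carried telemetry and recovered ≥1 week before use, housed at 29 °C ambient (near-thermoneutral). LPS 100 μg kg⁻¹ i.p. or saline was given, then drug or Ringer's acetate vehicle i.p. 3 h later. Core temperature was recorded continuously and analysed at the nadir time point. n = 4–9 per group.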

[9] = Hepatotoxicity in C57BL/6 mouse assessed as change in ALT level at 300 mg/kg, ip measured after 12 hrs; type: toxicity, organism-based; settings: in vivo
In short: (§4)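 Male C57BL/6 mice (8 weeks) were fasted 12–16 h, then given 300 mg kg⁻¹ i.p. in saline. At 12 h, blood was taken for serum ALT/AST (automated analyser). The left medial liver lobe was fixed in 4% formaldehyde, cryosectioned at 10 μm and stained with H&E. The ALT/AST ratio was tested against 1. Mean ± SEM, n = 6–7.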

Mus musculus [10] = assay: Antipyretic activity against LPS-induced C57BL/6 mouse model of hyperthermia assessed as TXB2 level in diencephalon at 25 mg/kg, ip measured after 40 mins by LC-MS/MS analysis relative to control; type: functional; in short: as §3
Mus musculus [11] = assay: Antipyretic activity against LPS-induced C57BL/6 mouse model of hyperthermia assessed as 6-keto-PGF1alpha level in diencephalon at 25 mg/kg, ip measured after 40 mins by LC-MS/MS analysis relative to control; type: functional; in short: as §3
Mus musculus [12] = assay: Antinociceptive activity in C57BL/6 mouse assessed as reduction in licking time during first phase at 25 mg/kg, ip treated for 10 mins and measured for 5 mins in presence of TRPV1 antagonist capsazepine by formalin test; type: functional, organism-based; settings: time 15.0 min
In short: (§5)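 Male C57BL/6 mice, 8 weeks old. URB937 (5 μg in 5 μl) or capsazepine (10 μg in 5 μl) was given i.c.v. under brief isoflurane, 2 mm deep, 5 min before the i.p. test amine. Formalin 2.5% (25 μl) was injected intraplantar 10 min after dosing. Paw biting/licking time was scored in phase I (0–5 min) and phase II (15–40 min) by a blinded observer. Mean ± SEM, n = 8–14.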

Mus musculus [13] = assay: Antinociceptive activity in ip dosed C57BL/6 mouse assessed as reduction in licking time during first phase treated for 10 mins and measured for 5 mins by formalin test; type: functional, organism-based; settings: dose 25-100 mg/kg, time 15.0 min
In short: (§6)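 Male C57BL/6 mice, 8 weeks old, randomized in equal blocks (5–10 per group), observer blinded. The test amine or vehicle was given i.p. 10 min before intraplantar 2.5% formalin (25 μl/mouse). Time spent biting/licking the injected paw was recorded in phase I (0–5 min) and phase II (15–40 min). Mean ± SEM, n = 5–6.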

[14] = Hepatotoxicity in C57BL/6 mouse assessed as centrilobular necrosis at 300 mg/kg, ip measured after 12 hrs by H and E staining based microscopic analysis; type: toxicity, organism-based; settings: in vivo; in short: as §4
Mus musculus [15] = assay: Antipyretic activity against LPS-induced C57BL/6 mouse model of hyperthermia assessed as PGF2alpha level in diencephalon at 25 mg/kg, ip measured after 40 mins by LC-MS/MS analysis relative to control; type: functional; in short: as §3
Mus musculus [16] = assay: Antinociceptive activity in ip dosed C57BL/6 mouse assessed as reduction in licking time during second phase treated for 10 mins and measured for 15 to 40 mins by formalin test; type: functional, organism-based; settings: dose 25-100 mg/kg, time 50.0 min; in short: as §6
[17] = Effect on locomotor activity in C57BL/6 mouse assessed as change in latency to fall at 25 mg/kg, ip treated for 10 mins measured up to 60 mins by rotarod test; type: ADME, organism-based; settings: in vivo, 1 h
In short: (§7)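 Male C57BL/6 mice were first trained on a rotarod at a constant 4 rpm in 1-min sessions. At various times after i.p. dosing, the drum was accelerated from 4 to 40 rpm over 5 min and the latency to fall was recorded.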

Mus musculus [18] = assay: Antinociceptive activity in C57BL/6 mouse assessed as reduction in licking time during second phase at 25 mg/kg, ip treated for 10 mins and measured for 15 to 40 mins in presence of FAAH inhibitor URB937 by formalin test; type: functional, organism-based; settings: time 50.0 min; in short: as §5
Mus musculus [19] = assay: Antinociceptive activity in C57BL/6 mouse assessed as reduction in licking time during first phase at 25 mg/kg, ip treated for 10 mins and measured for 5 mins in presence of FAAH inhibitor URB937 by formalin test; type: functional, organism-based; settings: time 15.0 min; in short: as §5
Mus musculus [20] = assay: Antinociceptive activity in C57BL/6 mouse assessed as reduction in licking time during second phase at 25 mg/kg, ip treated for 10 mins and measured for 15 to 40 mins in presence of TRPV1 antagonist capsazepine by formalin test; type: functional, organism-based; settings: time 50.0 min; in short: as §5
[21] = Prodrug conversion in FAAH-/- mouse brain assessed as N-arachidonoyl conjugate level per g protein at 300 mg/kg, ip measured after 20 mins by LC-MS/MS analysis; type: ADME, organism-based; settings: in vivo; in short: as §2
[22] = Prodrug conversion in FAAH+/+ mouse brain assessed as N-arachidonoyl conjugate level per g protein at 300 mg/kg, ip measured after 20 mins by LC-MS/MS analysis; type: ADME, organism-based; settings: in vivo; in short: as §2
Mus musculus [23] = assay: Antinociceptive activity in C57BL/6 mouse assessed as reduction in licking time during first phase at 50 mg/kg, ip treated for 10 mins and measured for 5 mins in presence of TRPV1 antagonist capsazepine by formalin test; type: functional, organism-based; settings: time 15.0 min; in short: as §5
[24] = Effect on locomotor activity in C57BL/6 mouse assessed as change in latency to fall at 50 to 75 mg/kg, ip treated for 10 mins measured up to 60 mins by rotarod test; type: ADME, organism-based; settings: in vivo, 1 h, dose 50-75 mg/kg; in short: as §7
Mus musculus [25] = assay: Antinociceptive activity in C57BL/6 mouse assessed as reduction in licking time during first phase at 50 mg/kg, ip treated for 10 mins and measured for 5 mins in presence of FAAH inhibitor URB937 by formalin test; type: functional, organism-based; settings: time 15.0 min; in short: as §5
Mus musculus [26] = assay: Antinociceptive activity in C57BL/6 mouse assessed as reduction in licking time during second phase at 50 mg/kg, ip treated for 10 mins and measured for 15 to 40 mins in presence of FAAH inhibitor URB937 by formalin test; type: functional, organism-based; settings: time 50.0 min; in short: as §5
Mus musculus [27] = assay: Antinociceptive activity in C57BL/6 mouse assessed as reduction in licking time during second phase at 50 mg/kg, ip treated for 10 mins and measured for 15 to 40 mins in presence of TRPV1 antagonist capsazepine by formalin test; type: functional, organism-based; settings: time 50.0 min; in short: as §5

T1 sequence (O35433 whole entry): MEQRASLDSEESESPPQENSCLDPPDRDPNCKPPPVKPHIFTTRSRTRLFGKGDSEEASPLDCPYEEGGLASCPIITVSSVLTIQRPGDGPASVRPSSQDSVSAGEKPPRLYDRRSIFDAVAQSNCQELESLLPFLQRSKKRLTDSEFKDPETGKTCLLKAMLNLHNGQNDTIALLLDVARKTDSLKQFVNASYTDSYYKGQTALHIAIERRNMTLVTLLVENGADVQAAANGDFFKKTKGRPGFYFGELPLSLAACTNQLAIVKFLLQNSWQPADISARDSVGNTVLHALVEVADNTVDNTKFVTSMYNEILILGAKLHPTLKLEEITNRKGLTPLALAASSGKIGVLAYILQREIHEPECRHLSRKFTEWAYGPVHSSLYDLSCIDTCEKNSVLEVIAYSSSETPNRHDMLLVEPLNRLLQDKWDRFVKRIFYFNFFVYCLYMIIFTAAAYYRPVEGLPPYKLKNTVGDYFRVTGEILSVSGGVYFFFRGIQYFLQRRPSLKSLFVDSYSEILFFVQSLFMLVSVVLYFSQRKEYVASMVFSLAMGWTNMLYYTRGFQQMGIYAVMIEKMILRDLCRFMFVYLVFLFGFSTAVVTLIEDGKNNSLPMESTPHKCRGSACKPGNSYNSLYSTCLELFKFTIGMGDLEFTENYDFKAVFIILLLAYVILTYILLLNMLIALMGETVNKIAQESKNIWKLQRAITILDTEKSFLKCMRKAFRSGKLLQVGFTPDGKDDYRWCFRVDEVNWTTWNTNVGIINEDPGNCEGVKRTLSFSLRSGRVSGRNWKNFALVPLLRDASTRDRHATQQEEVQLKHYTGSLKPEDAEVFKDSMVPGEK

Drug metabolism [3] [nmol/g] | Drug metabolism [4] [pmol] | Drug metabolism [5] [nmol/g] | Drug metabolism [6] [pmol] | Structure (SMILES) | pEC50 [1] | pEC50 [2] | also measured
– | – | – | – | CCCCC/C=C\C/C=C\C/C=C\C/C=C\CCCC(=O)Nc1ccc(OC)c(O)c1 | 7.20 | 8.50 | –
– | – | – | – | CCCCC/C=C\C/C=C\C/C=C\C/C=C\CCCC(=O)NCc1ccc2[nH]ncc2c1 | 6.80 | 8.40 | –
0.04 | 58 | 2.5 | 58 | NCc1ccc2[nH]ncc2c1 | – | – | –
– | – | – | – | CCCCC/C=C\C/C=C\C/C=C\C/C=C\CCCC(=O)NCc1ccc(O)c(OC)c1 | – | 9.30 | –
– | – | – | – | CCCCC/C=C\C/C=C\C/C=C\C/C=C\CCCC(=O)Nc1ccc2[nH]ncc2c1 | 6.40 | 7.90 | –
0.09 | 1731 | 12 | 161 | Nc1ccc2[nH]ncc2c1 | – | – | Activity (Mus musculus [7]): 96%; Activity (Mus musculus [8]): Active; Activity [9]: Non-Toxic; Activity (Mus musculus [10]): 91%; Activity (Mus musculus [11]): 99%; Activity (Mus musculus [12]): Active; Activity (Mus musculus [13]): Dose-dependent effect; Activity [14]: Non-Toxic; Activity (Mus musculus [15]): 100%; Activity (Mus musculus [16]): Dose-dependent effect; Activity [17]: Non-Toxic; Activity (Mus musculus [18]): inactive; Activity (Mus musculus [19]): Active; Activity (Mus musculus [20]): inactive
0.005 | 82 | 0.54 | 190 | COc1cc(N)ccc1O | – | – | –
0.01 | – | 2.5 | – | COc1cc(CN)ccc1O | – | – | Drug metabolism [21]: Metabolite_Notdetected; Drug metabolism [22]: 40 pmol; Activity [9]: Non-Toxic; Activity [14]: Non-Toxic
– | – | – | – | CCCCC/C=C\C/C=C\C/C=C\C/C=C\CCCC(=O)Nc1ccc(O)c(OC)c1 | 7.80 | 8.90 | –
0.06 | 283 | 3 | 42 | COc1ccc(N)cc1O | – | – | Activity [9]: Non-Toxic; Activity (Mus musculus [13]): Dose-dependent effect; Activity (Mus musculus [23]): Active; Activity [14]: Non-Toxic; Activity [24]: Non-Toxic; Activity (Mus musculus [25]): Active; Activity (Mus musculus [26]): inactive; Activity (Mus musculus [16]): Dose-dependent effect; Activity (Mus musculus [27]): inactive
– | – | – | – | CCCCC/C=C\C/C=C\C/C=C\C/C=C\CCCC(=O)Nc1ccc(O)cc1 | – | 7.30 | –

From ChEMBL document CHEMBL4732106, “Paracetamol analogues conjugated by FAAH induce TRPV1-mediated antinociception without causing acute liver toxicity” (Eur J Med Chem, 2021)
